Source: ChEMBL document CHEMBL3868592, “Analogues of Marine Guanidine Alkaloids Are in Vitro Effective against Trypanosoma cruzi and Selectively Eliminate Leishmania (L.) infantum Intracellular Amastigotes” (J Nat Prod, 2016)
The source made the active and inactive calls. No cut-off for these calls is given here.

Key:
Peritoneal macrophage [1] = assay: Antiinflammatory activity in BALB/c mouse peritoneal macrophages infected with Leishmania infantum MHOM/BR/1972/LD amastigote form cocultivated with splenocytes assessed as decrease in MCP-1 release at 30 uM after 48 hrs by flow cytometric analysis; format: functional
In short: (§1)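 Peritoneal macrophages from BALB/c mice seeded at 1.5×10^5 cells/well; after 24 h, infected where applicable with L. infantum spleen-derived amastigotes at 1:10 (macrophage:amastigote). After 24 h, cocultured where applicable with splenocytes at 6:1. Compound added for 48 h. Supernatant cytokines quantified with an inflammatory cytometric bead array by flow cytometry. Sham-treated infected macrophages served as reference.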

Leishmania infantum [2] = assay: Induction of plasma membrane permeability in Leishmania infantum MHOM/BR/1972/LD promastigote form assessed as increase in fluorescence intensity at 57 uM measured every 20 mins for 60 mins by SYTOX green dye based fluorimetric assay relative to control; format: functional
In short: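 Late-growth-phase promastigotes (passage 7) washed in PBS, seeded at 2×10^6/well and loaded with 1 μM SYTOX Green for 15 min at 24 °C. Compound added; fluorescence (ex 485/em 520 nm) read every 20 min over 60 min. 0.1% Triton X-100 defined maximal permeabilization. Background, DMSO, untreated and cell-free controls included. Triplicates.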

Peritoneal macrophage [3] = assay: Antiinflammatory activity in BALB/c mouse peritoneal macrophages assessed as decrease in MCP-1 release at 30 uM after 48 hrs by flow cytometric analysis; format: functional; in short: as §1
Peritoneal macrophage [4] = assay: Antiinflammatory activity in BALB/c mouse peritoneal macrophages infected with Leishmania infantum MHOM/BR/1972/LD amastigote form assessed as decrease in MCP-1 release at 30 uM after 48 hrs by flow cytometric analysis; format: functional; in short: as §1
Leishmania infantum [5] = assay: Induction of ROS generation in Leishmania infantum MHOM/BR/1972/LD promastigote form at 57 uM incubated for […] by H2DCF-DA probe based fluorimetric assay relative to sodium azide; format: functional
In short: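 Promastigotes (2 × 10^6/well) washed in HBSS and exposed to compound for 60 min, then loaded with 5 μM H2DCFDA for 15 min. Fluorescence read at ex 485/em 520 nm. Sodium azide (10 mM) served as positive control. Controls were compound background fluorescence, DMSO, untreated promastigotes and cell-free medium. Run in triplicate.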

Leishmania infantum [6] = assay: Antileishmanial activity against Leishmania infantum MHOM/BR/1972/LD promastigote forms […] assessed as reduction in parasite viability after 48 hrs by MTT assay; format: functional
In short: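 Late-growth-phase promastigotes (passage 5) seeded at 1×10^6/well in M-199. Compounds dissolved in DMSO, tested up to 100 μM, 48 h at 24 °C. Viability by MTT, OD 570 nm, against drug-free (100%) and cell-free blank wells; 0.5% DMSO control. IC50 from sigmoidal dose-response curves; ≥2 independent assays.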

Peritoneal macrophage [7] = assay: Antiinflammatory activity in BALB/c mouse peritoneal macrophages co-cultivated with splenocytes assessed as decrease in MCP-1 release at 30 uM after 48 hrs by flow cytometric analysis; format: functional; in short: as §1
Peritoneal macrophage [8] = assay: Antiinflammatory activity in BALB/c mouse peritoneal macrophages assessed as decrease in INF-gamma release at 30 uM after 48 hrs by flow cytometric analysis; format: functional; in short: as §1
[9] = Selectivity index, ratio of CC50 for mouse NCTC-929 cells to IC50 for Trypanosoma cruzi Y trypomastigote form infected in monkey LLC-MK2 cells; format: functional
Peritoneal macrophage [10] = assay: Antiinflammatory activity in BALB/c mouse peritoneal macrophages infected with Leishmania infantum MHOM/BR/1972/LD amastigote form cocultivated with splenocytes assessed as decrease in INF-gamma release at 30 uM after 48 hrs by flow cytometric analysis; format: functional; in short: as §1
Trypanosoma cruzi = assay: Antitrypanosomal activity against Trypanosoma cruzi Y trypomastigote forms infected in monkey LLC-MK2 cells assessed as reduction in parasite viability after 24 hrs by resazurin assay; format: functional, cell-based; conditions: LLC-MK2, 24 h
In short: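 Y-strain trypomastigotes from LLC-MK2 cultures seeded at 1×10^6/well in RPMI-1640. Compounds up to 150 μM, 24 h at 37 °C, 5% CO2. Viability by resazurin (0.011% in PBS), read at 570 nm against drug-free and cell-free wells; 0.5% DMSO control. IC50 by sigmoidal dose-response curve fitting.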

Splenocyte = assay: Antiinflammatory activity in splenocytes (unknown origin) assessed as decrease in MCP1 release at 30 uM after 48 hrs by flow cytometric analysis; format: functional, cell-based
Peritoneal macrophage [11] = assay: Antiinflammatory activity in BALB/c mouse peritoneal macrophages co-cultivated with splenocytes assessed as decrease in INF-gamma release at 30 uM after 48 hrs by flow cytometric analysis; format: functional; in short: as §1
Leishmania infantum [12] = assay: Induction of mitochondrial membrane potential loss in Leishmania infantum MHOM/BR/1972/LD promastigote form at 57 uM incubated for 60 mins by rhodamine-123 dye based fluorimetric assay; format: functional
In short: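 Promastigotes (2×10^6/mL) in HBSS-glucose exposed to compound for 60 min at 25 °C. Rhodamine-123 (0.3 μg/mL) then added, cells washed and resuspended in HBSS-Glc, and fluorescence read at ex 485/em 520 nm. Sodium azide 10 mM as positive control; background, DMSO and untreated controls included. Triplicates.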

[13] = Cytotoxicity against mouse NCTC-929 cells assessed as decrease in cell viability after 48 hrs by MTT assay; format: toxicity
In short: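 NCTC clone 929 murine cells seeded at 6×10^4/well. Compound up to 150 μM for 48 h at 37 °C, 5% CO2. Viability read by MTT. CC50 from sigmoidal dose-response; mean of at least two independent experiments.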

Peritoneal macrophage [14] = assay: Antiinflammatory activity in BALB/c mouse peritoneal macrophages infected with Leishmania infantum MHOM/BR/1972/LD amastigote form assessed as decrease in INF-gamma release at 30 uM after 48 hrs by flow cytometric analysis; format: functional; in short: as §1
[15] = Selectivity index, ratio of CC50 for mouse NCTC-929 cells to IC50 for Leishmania infantum MHOM/BR/1972/LD amastigote forms infected in BALB/c mouse macrophages; format: functional
Leishmania infantum [16] = assay: Antileishmanial activity against Leishmania infantum MHOM/BR/1972/LD amastigote forms infected in BALB/c mouse peritoneal macrophages assessed as reduction in parasite viability after 120 hrs by giemsa staining based light microscopy; format: functional
In short: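 BALB/c peritoneal macrophages seeded at 1×10^5/well for 24 h, then infected with hamster spleen-derived amastigotes (1:10 macrophage:amastigote, 24 h, 37 °C, 5% CO2). Compound exposure for 120 h, highest 100 μM. Cells MeOH-fixed and Giemsa-stained; infected macrophages counted out of 400 cells. IC50 from sigmoidal dose-response; at least two independent assays.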

C[C@@H]1C[C@@H]2CC[C@@H]3C[C@H](CCCCOCc4ccccc4)NC(=[NH+]1)N32.F[B-](F)(F)F
Activity (Peritoneal macrophage [1]): Active
Activity (Leishmania infantum [2]): 25%
Activity (Peritoneal macrophage [3]): Active
Activity (Peritoneal macrophage [4]): Active
fold change (FC) (Leishmania infantum [5]): 3
IC50 (Leishmania infantum [6]): 57 µM
Activity (Peritoneal macrophage [7]): Active
Activity (Peritoneal macrophage [8]): Active
Ratio CC50/IC50 [9]: 3
Activity (Peritoneal macrophage [10]): Active
IC50 (Trypanosoma cruzi): 41 µM
Activity (Splenocyte): Active
Activity (Peritoneal macrophage [11]): Active
Activity (Leishmania infantum [12]): 70%
CC50 at 48 h [13]: 138 µM
Activity (Peritoneal macrophage [14]): Active
Ratio CC50/IC50 [15]: 25
IC50 (Leishmania infantum [16]): 5 µM
